Experimental data reported in ChEMBL document CHEMBL2177038 (J Med Chem, 2012).

Tests used:
Cannabinoid receptor 2 [1] = target: T1, Cannabinoid receptor 2 (Homo sapiens, UniProt P34972); assay: Displacement of [3H]CP55940 from human CB2 receptor expressed in CHO cells incubated for 1 hr; format: cell-based
Bone marrow cell [2] = assay: Inhibition of osteoclastogenesis in human mononuclear bone marrow cells incubated for 3 weeks at 37 degC by osteoclast formation assay; format: functional, cell-based
In short: (§1)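 Nonadherent human marrow mononuclear cells from healthy donors, 2×10^5 per well, in MEM with 20% horse serum, 10 ng/mL M-CSF and 25 ng/mL RANKL (legend states RANKL 50 ng/mL). Compounds present throughout, with drug-containing half-medium changes twice weekly; 3 weeks at 37 °C, 5% CO2. 23c6 antibody stain; 23c6+ cells with ≥3 nuclei counted; triplicate, mean ± SD.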

Cannabinoid receptor 1 = Cannabinoid receptor 1 (Homo sapiens, UniProt P21554); assay: biochemical; format: cell-based, CHO
Chain of Cannabinoid receptor 1 (P21554 whole entry): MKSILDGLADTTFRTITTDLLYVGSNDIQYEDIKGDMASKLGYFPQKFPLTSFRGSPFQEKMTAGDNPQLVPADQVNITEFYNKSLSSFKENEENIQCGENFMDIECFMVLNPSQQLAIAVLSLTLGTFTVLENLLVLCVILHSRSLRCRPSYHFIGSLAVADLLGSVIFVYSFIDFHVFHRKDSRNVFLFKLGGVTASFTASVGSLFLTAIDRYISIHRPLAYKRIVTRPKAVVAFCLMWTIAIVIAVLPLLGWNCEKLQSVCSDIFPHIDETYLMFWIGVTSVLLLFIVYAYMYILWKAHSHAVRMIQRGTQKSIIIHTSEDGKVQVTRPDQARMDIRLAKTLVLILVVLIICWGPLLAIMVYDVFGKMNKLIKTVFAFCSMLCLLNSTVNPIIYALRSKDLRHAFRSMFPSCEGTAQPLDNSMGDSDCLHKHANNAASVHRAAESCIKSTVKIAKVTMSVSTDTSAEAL

Homo sapiens = species: Homo sapiens; assay: Selectivity index, ratio of Ki for human CB1 receptor to KI for human CB2 receptor
Cannabinoid receptor 2 [3] = target: T1, Cannabinoid receptor 2; assay: Inverse agonist activity at human CB2 receptor expressed in CHO cells assessed as increase in forskolin-induced cAMP accumulation incubated for 45 mins by TR-FRET method based LANCE cAMP assay; format: functional, cell-based
PBMC = assay: Toxicity against human PBMC assessed effect on cell viability at 1 to 10 uM incubated for 72 hrs by trypan blue dye exclusion method; format: cell-based
In short: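 PBMC from healthy medication-free donors, isolated on Ficoll-Hypaque, washed in ice-cold PBS. Cells held in medium with 10% inactivated FBS and 2 mM glutamine (5×10^5/mL; legend 10^5 cells/well). Compounds come from a 50 mM DMSO stock, final DMSO 0.02%, exposure 72 h. Viability read by trypan blue exclusion; three assays, mean ± SD.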

Bone marrow cell [4] = assay: Inhibition of osteoclastogenesis in human mononuclear bone marrow cells at 1 uM incubated for 3 weeks at 37 degC by osteoclast formation assay; format: functional; conditions: 504 h; in short: as §1
Bone marrow cell [5] = assay: Inhibition of osteoclastogenesis in human mononuclear bone marrow cells at 10 uM incubated for 3 weeks at 37 degC by osteoclast formation assay; format: functional; conditions: 504 h; in short: as §1
Bone marrow cell [6] = assay: Inhibition of osteoclastogenesis in human mononuclear bone marrow cells at 0.1 uM incubated for 3 weeks at 37 degC by osteoclast formation assay; format: functional; conditions: 504 h; in short: as §1

T1 sequence (P34972 whole entry): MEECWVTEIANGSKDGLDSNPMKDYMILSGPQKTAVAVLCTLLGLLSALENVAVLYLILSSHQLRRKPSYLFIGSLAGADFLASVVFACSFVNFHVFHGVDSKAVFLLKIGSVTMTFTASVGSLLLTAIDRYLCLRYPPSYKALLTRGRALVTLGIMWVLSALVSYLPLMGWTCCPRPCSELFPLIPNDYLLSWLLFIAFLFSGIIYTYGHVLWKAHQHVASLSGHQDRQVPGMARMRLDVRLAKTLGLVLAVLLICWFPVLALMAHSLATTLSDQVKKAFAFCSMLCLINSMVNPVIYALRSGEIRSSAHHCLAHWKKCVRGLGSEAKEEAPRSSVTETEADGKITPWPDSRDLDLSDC

Structure (SMILES) | Ki (Cannabinoid receptor 2 [1]) | Ki (Cannabinoid receptor 1) | Ratio Ki (Homo sapiens) | further results
O=C(Cc1ccc(C(F)(F)F)cc1)NC(NC(=O)Cc1ccc(C(F)(F)F)cc1)c1ccccc1F | > 20 µM |  |  | 
Cc1ccc(Cn2nc(C(=O)NC3C4(C)CCC(C4)C3(C)C)cc2-c2ccc(Cl)c(C)c2)cc1 (centres undefined) |  |  |  | inhibition (Bone marrow cell [2]): Dose-dependent effect
CCN(CC)c1ccc(C(NC(=O)C(C)C)NC(=O)C(C)C)cc1 |  | > 20 µM |  | 
O=C(Cc1ccc(Cl)cc1)NC(NC(=O)Cc1ccc(Cl)cc1)c1ccc([N+](=O)[O-])cc1 | > 20 µM |  |  | 
O=C(Cc1ccc(Cl)cc1)NC(NC(=O)Cc1ccc(Cl)cc1)c1ccc(Cl)cc1 |  | > 20 µM | > 130 | 
CCCCCCCC(=O)NC(NC(=O)CCCCCCC)c1ccc(N(CC)CC)cc1 |  | > 20 µM | > 136 | 
O=C(Cc1ccc(C(F)(F)F)cc1)NC(NC(=O)Cc1ccc(C(F)(F)F)cc1)c1ccc(F)cc1 | > 20 µM |  |  | 
CCN(CC)c1ccc(C(NC(=O)C(C)(C)C)NC(=O)C(C)(C)C)cc1 |  | > 20 µM |  | 
Cc1ccc(C(NC(=O)Cc2ccc(Cl)cc2)NC(=O)Cc2ccc(Cl)cc2)cc1 |  | > 20 µM | > 43 | 
Cc1ccc(C(NC(=O)Cc2ccc(C(F)(F)F)cc2)NC(=O)Cc2ccc(C(F)(F)F)cc2)cc1 | > 20 µM |  |  | 
CCCCCCCCCC(=O)NC(NC(=O)CCCCCCCCC)c1ccc(N(CC)CC)cc1 |  | > 20 µM |  | 
COc1ccc(C(NC(=O)Cc2ccc(C(F)(F)F)cc2)NC(=O)Cc2ccc(C(F)(F)F)cc2)cc1 | > 20 µM |  |  | 
O=C(Cc1ccc(C(F)(F)F)cc1)NC(NC(=O)Cc1ccc(C(F)(F)F)cc1)c1ccc(Cl)cc1 | > 20 µM |  |  | 
O=C(Cc1ccc(Cl)cc1)NC(NC(=O)Cc1ccc(Cl)cc1)c1ccc(C(F)(F)F)cc1 |  | > 20 µM | > 198 | 
O=C(Cc1ccc(C(F)(F)F)cc1)NC(NC(=O)Cc1ccc(C(F)(F)F)cc1)c1ccccc1 | > 20 µM |  |  | 
O=C(Cc1ccc(C(F)(F)F)cc1)NC(NC(=O)Cc1ccc(C(F)(F)F)cc1)c1ccc(C(F)(F)F)cc1 | > 20 µM |  |  | 
CCCCC(=O)NC(NC(=O)CCCC)c1ccc(N(CC)CC)cc1 |  | > 20 µM | > 109 | 
COc1ccc(C(NC(=O)Cc2ccc(Cl)cc2)NC(=O)Cc2ccc(Cl)cc2)cc1 |  | > 20 µM | > 65 | 
O=C(Cc1ccc(Cl)cc1)NC(NC(=O)Cc1ccc(Cl)cc1)c1ccc(F)cc1 | > 20 µM |  |  | 
O=C(Cc1ccc(Cl)cc1)NC(NC(=O)Cc1ccc(Cl)cc1)c1ccccc1C(F)(F)F |  | > 20 µM | > 127 | 
CCCCCC(=O)NC(NC(=O)CCCCC)c1ccc(N(CC)CC)cc1 |  | > 20 µM | > 800 | EC50 (Cannabinoid receptor 2 [3]): 0.0134 µM
Cc1ccc(Cn2nc(C(=O)N[C@@H]3C(C)(C)[C@@H]4CC[C@@]3(C)C4)cc2-c2ccc(Cl)c(C)c2)cc1 [SR-144528] |  |  |  | Activity (PBMC): Non-toxic

The next lines start with results.

Ki (Cannabinoid receptor 2 [1]) | Ki (Cannabinoid receptor 1) | Ratio Ki (Homo sapiens) | Structure (SMILES) | further results
0.203 µM | > 20 µM | > 99 | O=C(Cc1ccccc1)NC(NC(=O)Cc1ccccc1)c1ccc(N(Cc2ccccc2)Cc2ccccc2)cc1 | 
 | > 20 µM |  | O=C(Cc1ccccc1)NC(/C=C/c1ccccc1)NC(=O)Cc1ccccc1 | 
 | > 20 µM | > 26 | COc1ccc(C(NC(=O)Cc2ccccc2)NC(=O)Cc2ccccc2)cc1 | 
0.022 µM | > 20 µM |  | CCCN(CCC)c1ccc(C(NC(=O)Cc2ccccc2)NC(=O)Cc2ccccc2)cc1 | EC50 (Cannabinoid receptor 2 [3]): 0.0283 µM
> 20 µM |  |  | O=C(Cc1ccc(Cl)cc1)NC(NC(=O)Cc1ccc(Cl)cc1)c1ccccc1 | 
 | > 20 µM | > 34 | O=C(Cc1ccccc1)NC(NC(=O)Cc1ccccc1)c1ccc(C(F)(F)F)cc1 | 
 | > 20 µM |  | CC(C)c1ccc(C(NC(=O)Cc2ccccc2)NC(=O)Cc2ccccc2)cc1 | inhibition (Bone marrow cell [2]): Dose-dependent effect; EC50 (Cannabinoid receptor 2 [3]): 0.00411 µM; Activity (PBMC): Non-toxic
> 20 µM | > 20 µM |  | O=C(Cc1ccccc1)NC(Cc1ccccc1)NC(=O)Cc1ccccc1 | 
 | > 20 µM | > 90 | CCCCN(CCCC)c1ccc(C(NC(=O)Cc2ccccc2)NC(=O)Cc2ccccc2)cc1 | 
 | > 20 µM | > 34 | O=C(Cc1ccccc1)NC(NC(=O)Cc1ccccc1)c1ccc(N2CCCCC2)cc1 | 
 | > 20 µM |  | O=C(Cc1ccccc1)NC(CCc1ccccc1)NC(=O)Cc1ccccc1 | 
 | > 20 µM | > 26 | CN(C)c1ccc(C(NC(=O)Cc2ccccc2)NC(=O)Cc2ccccc2)cc1 | inhibition (Bone marrow cell [2]): Dose-dependent effect; EC50 (Cannabinoid receptor 2 [3]): 0.159 µM; Activity (PBMC): Non-toxic
> 20 µM |  |  | O=C(Cc1ccccc1)NC(NC(=O)Cc1ccccc1)c1ccc([N+](=O)[O-])cc1 | 
12.6 µM |  |  | Nc1ccc(C(NC(=O)Cc2ccccc2)NC(=O)Cc2ccccc2)cc1 | 
 | > 20 µM |  | CC(C)Oc1ccc(C(NC(=O)Cc2ccccc2)NC(=O)Cc2ccccc2)cc1 | inhibition (Bone marrow cell [2]): Dose-dependent effect; Activity (PBMC): Non-toxic
0.167 µM | > 20 µM | > 119 | CCN(CC)c1ccc(C(NC(=O)/C=C/c2ccccc2)NC(=O)/C=C/c2ccccc2)cc1 | 
 | > 20 µM |  | CCCCCC(NC(=O)Cc1ccccc1)NC(=O)Cc1ccccc1 | 
0.213 µM | > 20 µM |  | CCN(CC)c1ccc(C(NC(=O)CCc2ccccc2)NC(=O)CCc2ccccc2)cc1 | 
 | > 20 µM | > 313 | CCN(CC)c1ccc(C(NC(=O)Cc2ccccc2)NC(=O)Cc2ccccc2)cc1 | inhibition at 1 µM (Bone marrow cell [4]): 79%; inhibition at 10 µM (Bone marrow cell [5]): 84%; inhibition (Bone marrow cell [2]): Dose-dependent effect; EC50 (Cannabinoid receptor 2 [3]): 0.00573 µM; inhibition at 0.1 µM (Bone marrow cell [6]): 72%; Activity (PBMC): Non-toxic
0.071 µM | > 20 µM | > 281 | O=C(Cc1ccccc1)NC(NC(=O)Cc1ccccc1)c1ccc(N2CCCC2)cc1 | EC50 (Cannabinoid receptor 2 [3]): 0.0171 µM
 | > 20 µM | > 29 | CCN(CC)c1ccc(C(NC(=O)c2ccccc2)NC(=O)c2ccccc2)cc1 | 
